The source made the active and inactive calls. The rule behind the calls is not given here.
What follows are compounds tested against T1, Peroxisome proliferator-activated receptor gamma (Homo sapiens) (UniProt P37231) (assay: Agonist activity at human PPARgamma expressed in HEK293 cells co-transfected with PPRE assessed as beta-galactosidase signal at 25 uM after 48 hrs by reporter gene assay relative to control).
T1 sequence (whole entry): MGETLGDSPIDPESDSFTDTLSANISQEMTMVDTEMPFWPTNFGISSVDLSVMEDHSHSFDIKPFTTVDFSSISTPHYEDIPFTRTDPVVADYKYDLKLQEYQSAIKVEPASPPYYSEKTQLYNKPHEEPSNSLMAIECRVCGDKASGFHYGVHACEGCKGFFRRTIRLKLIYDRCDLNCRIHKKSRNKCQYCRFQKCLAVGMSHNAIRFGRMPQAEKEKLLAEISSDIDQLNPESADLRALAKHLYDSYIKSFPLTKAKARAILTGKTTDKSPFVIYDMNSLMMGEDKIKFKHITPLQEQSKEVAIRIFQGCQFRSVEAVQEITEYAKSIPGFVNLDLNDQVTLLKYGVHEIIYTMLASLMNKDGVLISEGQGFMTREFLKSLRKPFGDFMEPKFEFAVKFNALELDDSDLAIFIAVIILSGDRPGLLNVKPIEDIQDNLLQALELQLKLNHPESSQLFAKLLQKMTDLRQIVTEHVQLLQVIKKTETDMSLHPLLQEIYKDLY
Format: functional, cell-based
How it was run: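 HEK293 cells were transfected with FuGENE 6 using a PPRE-luciferase reporter, pSG5-hPPARγ1 and a β-galactosidase control plasmid. After 24 h they were replated at 5 × 10⁴ cells/well, attached overnight, then treated for 48 h with 0.1% DMSO as vehicle. Luciferase was read, normalized to the β-gal signal and reported as fold activation over vehicle. Mean of two experiments in triplicate.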

Q: Which fold change (FC) does the source give for `O=c1c(-c2cccc(F)c2)coc2cc(O)ccc12` here?
A: 4.1

Q: How did the fold change (FC) turn out when `O=c1c(-c2ccc(C(F)(F)F)cc2)coc2cc(O)ccc12` was run?
A: 4.4

Q: `COc1cc(-c2coc3cc(OC4CCCCO4)ccc3c2=O)cc(OC)c1OC` (stereo not given) was tested. Which fold change (FC) did it give?
A: 2.3

Q: Which Activity does the source give for `CCc1cc2c(=O)c(-c3ccc4c(c3)OCO4)c(C(F)(F)F)oc2cc1O` here?
A: inactive

Q: How did the Activity turn out when `Oc1ccc(-c2n[nH]cc2-c2ccc3c(c2)OCO3)c(O)c1` was run?
A: inactive

Q: Which fold change (FC) does the source give for `COc1ccc(-c2oc3cc(O)ccc3c(=O)c2O)cc1OC` here?
A: 2.4

Q: For `O=c1c(O)c(-c2ccc(O)c(O)c2)oc2cc(O)cc(O)c12`, which fold change (FC) is on record?
A: 1.3

Q: For `Oc1ccc(-c2n[nH]cc2-c2ccc(F)cc2)c(O)c1`, which fold change (FC) is on record?
A: 1.7

Q: Which Activity does the source give for `COc1cc(-c2coc3cc(O)ccc3c2=O)cc(OC)c1OC` here?
A: inactive

Q: For `O=c1c(-c2ccc(Cl)cc2)coc2cc(O)ccc12`, which fold change (FC) is on record?
A: 2.6

Q: Which fold change (FC) does the source give for `COc1ccccc1-c1coc2cc(O)ccc2c1=O` here?
A: 1.6

Q: Which fold change (FC) does the source give for `COc1cc(-c2oc3cc(O)cc(O)c3c(=O)c2O)cc(OC)c1O` here?
A: 1.2

Q: Which fold change (FC) does the source give for `COc1ccc(-c2coc3cc(O)ccc3c2=O)cc1OC` here?
A: 10.5

Q: How did the fold change (FC) turn out when `O=c1c(-c2cc(F)c(F)c(F)c2)coc2cc(O)ccc12` was run?
A: 1.4

Q: For `O=c1c(-c2ccc(O)c(O)c2)coc2cc(O)ccc12`, which fold change (FC) is on record?
A: 7.5

Q: Which Activity does the source give for `O=c1c(-c2cccc(OCc3ccccc3)c2)coc2cc(O)ccc12` here?
A: inactive

Q: With `Oc1ccc(-c2n[nH]c(C(F)(F)F)c2-c2ccc(F)cc2)c(O)c1` as the compound, how does the fold change (FC) read?
A: 3.9

Q: `O=c1c(-c2ccc(F)cc2F)coc2cc(O)ccc12` was tested. Which fold change (FC) did it give?
A: 13.8

Q: With `COc1ccc(-c2coc3cc(O)ccc3c2=O)c(OC)n1` as the compound, how does the Activity read?
A: inactive

Q: `COc1ccccc1/C=C/C(=O)c1ccc(O)cc1O` was tested. Which fold change (FC) did it give?
A: 1.1

Q: How did the fold change (FC) turn out when `O=c1c(-c2ccc3c(c2)OCO3)coc2cc(OC3CCCCO3)ccc12` (stereo not given) was run?
A: 9.4

Q: `Cc1[nH]nc(-c2ccc(O)cc2O)c1-c1ccc(F)cc1` was tested. Which fold change (FC) did it give?
A: 5.3

Q: `O=c1c(-c2cccc(OC(F)(F)F)c2)coc2cc(O)ccc12` was tested. Which fold change (FC) did it give?
A: 2.1

Q: `COc1ccc(-c2c(-c3ccc(O)cc3O)n[nH]c2C)cc1` was tested. Which fold change (FC) did it give?
A: 2.2

Q: `CCc1cc2c(=O)c(-c3ccc4c(c3)OCO4)c(C)oc2cc1OCC(=O)O` was tested. Which fold change (FC) did it give?
A: 2.3

Q: For `COc1ccc(/C=C/C(=O)c2ccc(O)cc2O)cc1OC`, which fold change (FC) is on record?
A: 3.5

Q: For `COc1ccc(/C=C/C(=O)c2ccc(O)cc2O)cc1`, which fold change (FC) is on record?
A: 2.6

Q: For `O=C(/C=C/c1ccc(O)cc1)c1ccc(O)cc1O`, which fold change (FC) is on record?
A: 1.3

Q: Which fold change (FC) does the source give for `O=c1c(-c2ccc(O)cc2)coc2cc(O)cc(O)c12` here?
A: 3.4

Q: For `O=c1c(-c2cc(O)cc(O)c2)coc2cc(O)ccc12`, which fold change (FC) is on record?
A: 7.4

Q: How did the fold change (FC) turn out when `O=c1c(-c2ccc3c(c2)OCCO3)coc2cc(O)ccc12` was run?
A: 11.3

Q: With `CCc1cc2c(=O)c(-c3ccc4c(c3)OCO4)coc2cc1O` as the compound, how does the fold change (FC) read?
A: 12.7

Q: Which fold change (FC) does the source give for `CCc1cc2c(=O)c(-c3ccc4c(c3)OCO4)c(C)oc2cc1O` here?
A: 5.3

Q: How did the fold change (FC) turn out when `COc1cccc(/C=C/C(=O)c2ccc(O)cc2O)c1` was run?
A: 2.1

Q: Which fold change (FC) does the source give for `COc1c(F)cc(F)cc1-c1coc2cc(O)ccc2c1=O` here?
A: 7.5

— ChEMBL document CHEMBL1154598, “7-Hydroxy-benzopyran-4-one derivatives: a novel pharmacophore of peroxisome proliferator-activated receptor alpha and -gamma (PPARalpha and gamma) dual agonists” (J Med Chem, 2009)
